Reference: ChEMBL document CHEMBL2384967, “Benzimidazole-based antibacterial agents against Francisella tularensis” (Bioorg Med Chem, 2013)
Converted amounts (≈) assume the structure as drawn.

Key:
Francisella tularensis [1] = experiment: Antibacterial activity against Francisella tularensis LVS after 18 hrs by Microplate Alamar Blue assay; format: functional
Francisella tularensis [2] = experiment: Antibacterial activity against Francisella tularensis LVS at 1 ug/ml by Microplate Alamar Blue assay; format: functional; details: read-out: GI
Vero = experiment: Cytotoxicity against african green monkey vero cells after 3 days; format: cell-based; details: Chlorocebus sabaeus, 72 h
In short: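 Vero cells grown in L15 medium without CO2, 1.25×10^5 per well. Triplicate 2-fold drug dilutions from 200 µg/mL, with resazurin at a final 25 µg/mL, for 3 days at 37 °C. LD is the lowest concentration that inhibits growth, with no resazurin reduction.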

Francisella tularensis [3] = experiment: Antibacterial activity against Francisella tularensis LVS infected in mouse RAW 264.7 macrophages assessed as log reduction in CFU at 2 to 50 ug/ml after 18 hrs relative to control; format: functional
Francisella tularensis [4] = experiment: Antibacterial activity against Francisella tularensis LVS infected in mouse RAW 264.7 macrophages after 18 hrs; format: functional
Francisella tularensis [5] = experiment: Antibacterial activity against Francisella tularensis LVS at 0.2 ug/ml by Microplate Alamar Blue assay; format: functional; details: read-out: GI

Row | Structure (SMILES) | MIC90 (Francisella tularensis [1]) [µg/mL] | inhibition of growth at 1 µg/mL (Francisella tularensis [2]) [%] | IC50 (Vero) [µg/mL] | FC (Francisella tularensis [3]) | Activity (Francisella tularensis [4]) | inhibition of growth at 0.2 µg/mL (Francisella tularensis [5]) [%]
1 | CCN(CC)c1cc2[nH]c(-c3ccccc3OC)nc2cc1NC(=O)c1ccccc1OC | 4.85 (≈ 10.9 µM) | > 90 | > 200 | – | – | –
2 | O=C(Nc1cc2nc(-c3ccco3)[nH]c2cc1N1CCCCC1)c1cccc2ccccc12 | 2.4 (≈ 5.5 µM) | > 90 | > 200 | 2 | Dose-dependent effect | –
3 | CCOC(=O)Nc1cc(NC(=O)c2ccccc2)c2[nH]c(-c3ccco3)nc2c1 | 3.8 (≈ 9.73 µM) | > 90 | > 200 | – | – | 40
4 | CCN(CC)c1cc2[nH]c(-c3ccc(F)cc3)nc2cc1NC(=O)C1CCC1 | 4.84 (≈ 12.7 µM) | > 90 | > 200 | – | – | –
5 | O=C(Nc1cc2nc(-c3cccs3)[nH]c2cc1N1CCCCC1)OCc1ccccc1 | 0.98 (≈ 2.27 µM) | > 90 | > 200 | 2 | Dose-dependent effect | –
6 | CCOC(=O)Nc1cc(N)c2[nH]c(-c3ccc(Br)cc3)nc2c1 | 2.99 (≈ 7.97 µM) | > 90 | > 200 | – | – | –
7 | CCN(CC)c1cc2[nH]c(-c3ccc(C)cc3)nc2cc1NC(=O)C1CCC1 | 1.16 (≈ 3.08 µM) | > 90 | > 200 | – | – | 40
8 | CCOC(=O)Nc1cc(NC(=O)c2ccccc2OC)c2[nH]c(-c3ccc(Br)cc3)nc2c1 | 1.4 (≈ 2.75 µM) | > 90 | > 200 | – | – | –
9 | CCN(CC)c1cc2[nH]c(-c3ccccc3OC)nc2cc1NC(=O)C1CCC1 | 7.59 (≈ 19.3 µM) | > 90 | > 200 | – | – | –
10 | CCOC(=O)Nc1cc(NC(=O)C2CCCC2)c2[nH]c(-c3ccc(Br)cc3)nc2c1 | 0.75 (≈ 1.59 µM) | > 90 | > 200 | – | – | –
11 | CCN(CCN(C)C)c1cc2[nH]c(C3CCCCC3)nc2cc1NS(=O)(=O)c1ccccc1 | 35.8 (≈ 76.2 µM) | > 90 | > 200 | – | – | –
12 | CCOC(=O)Nc1cc(NC(=O)c2ccc(OC)cc2)c2[nH]c(-c3ccc(C(=O)OC)cc3)nc2c1 | – | > 90 | > 200 | – | – | 40
13 | CCOC(=O)Nc1cc(NC(=O)c2ccc(F)cc2)c2[nH]c(-c3ccco3)nc2c1 | 2.8 (≈ 6.86 µM) | > 90 | > 200 | – | – | 40
14 | CCOC(=O)Nc1cc(N)c2[nH]c(-c3cc(C)cc(C)c3)nc2c1 | 4.33 (≈ 13.3 µM) | > 90 | > 200 | – | – | –
15 | CC(C)(C)OC(=O)Nc1cc(NC(=O)OCc2ccccc2)c2[nH]c(-c3ccccc3)nc2c1 | 0.35 (≈ 0.763 µM) | > 90 | > 200 | – | – | –
16 | CCN(CC)c1cc2[nH]c(-c3ccccc3)nc2cc1NC(=O)c1ccc(C)cc1 | 12.9 (≈ 32.4 µM) | > 90 | > 200 | – | – | 40
17 | CCOC(=O)Nc1cc(NC(=O)c2ccccc2)c2[nH]c(-c3ccc(Br)cc3)nc2c1 | 0.48 (≈ 1 µM) | > 90 | > 200 | – | – | –
18 | CCOC(=O)Nc1cc(NC(=O)c2ccccc2)c2[nH]c(-c3ccc(C(=O)OC)cc3)nc2c1 | – | > 90 | 650 (≈ 1420 µM) | – | – | 40
19 | O=C(Nc1cc2nc(C3CCCCC3)[nH]c2cc1N1CCCC1)C1CC1 | 2.1 (≈ 5.96 µM) | > 90 | > 200 | – | – | –
20 | CCOC(=O)Nc1cc(NC(=O)C2CCCCC2)c2[nH]c(-c3ccc(C(=O)OC)cc3)nc2c1 | 1.5 (≈ 3.23 µM) | > 90 | > 200 | – | – | 40
21 | COc1ccccc1C(=O)Nc1cc2nc(-c3cccs3)[nH]c2cc1N1CCCCC1 | 1.6 (≈ 3.7 µM) | > 90 | > 200 | – | – | –
22 | COc1ccccc1C(=O)Nc1cc2nc(-c3ccco3)[nH]c2cc1N1CCCCC1 | 2.1 (≈ 5.04 µM) | > 90 | > 200 | 2 | Dose-dependent effect | –
23 | CN(C)CCN(C)c1cc2[nH]c(C3CCCCC3)nc2cc1NS(=O)(=O)c1ccccc1 | 48.6 (≈ 107 µM) | > 90 | > 200 | – | – | –
